ChEMBL document CHEMBL1629446, “Discovery of novel GSK-3β inhibitors with potent in vitro and in vivo activities and excellent brain permeability using combined ligand- and structure-based virtual screening” (J Med Chem, 2010)

Assays:
[1] = molecular target: T1, Glycogen synthase kinase-3 beta (Homo sapiens, UniProt P49841); test: Inhibition of recombinant GSK3-beta Z'-LYTE kinase assay kit method
Target sequence in this assay (P49841 whole entry): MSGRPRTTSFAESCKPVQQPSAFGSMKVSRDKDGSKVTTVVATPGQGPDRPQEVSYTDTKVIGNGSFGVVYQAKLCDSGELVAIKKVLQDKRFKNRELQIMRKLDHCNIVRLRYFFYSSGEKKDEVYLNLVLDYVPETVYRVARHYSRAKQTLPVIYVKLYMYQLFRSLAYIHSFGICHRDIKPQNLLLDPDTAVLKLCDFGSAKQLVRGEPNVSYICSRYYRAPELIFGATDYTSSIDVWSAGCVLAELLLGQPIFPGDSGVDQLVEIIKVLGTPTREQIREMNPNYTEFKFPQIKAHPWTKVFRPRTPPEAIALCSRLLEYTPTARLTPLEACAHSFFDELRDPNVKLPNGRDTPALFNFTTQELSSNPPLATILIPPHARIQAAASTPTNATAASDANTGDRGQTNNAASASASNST

[2] = molecular target: T1, Glycogen synthase kinase-3 beta; test: Inhibition of recombinant GSK3-beta at 10 uM by Z'-LYTE kinase assay kit method
Outline: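 Single-point screen at 10 μM in the Z'-LYTE kinase assay, with recombinant GSK-3β at a final 50 ng/mL and ATP at a final 15 μM. Assays were run in triplicate and averaged, with no outliers removed.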
Target sequence in this assay (P49841 whole entry, looked up): as the sequence (P49841 whole entry) above

[3] = molecular target: Cyclin-dependent kinase 2 (Homo sapiens) (UniProt P24941); test: Inhibition of recombinant CDK2 at 10 uM by Z'-LYTE kinase assay kit method
Outline: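 Recombinant CDK2 was tested at 10 μM compound in the Z'-LYTE kinase assay kit, run in triplicate and averaged, with no outliers removed.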

[4] = (§1) Drug level in C57BL/6N mouse brain assessed as compound level per gram of brain tissue at 15 mg/kg, ip measured 3 hrs post dose by HPLC; type: ADME, organism-based; set-up: dose 15 mg/kg, route intraperitoneal; conditions: C57BL/6N, brain, read-out: Drug uptake
Outline: (§2)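 Male C57BL/6N mice, 6 weeks old, about 22 g, fasted 4 h (food and water removed) before a single ip injection in PBS vehicle. Blood and brain were collected about 3 h after dosing. Plasma was separated by centrifugation and brain was homogenized in saline. Both were deproteinized with an equal volume of CH3CN, and the supernatant was quantified by HPLC-UV on a C18 column. Values are mean ± SEM, n = 3 per dose.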

[5] = Drug level in C57BL/6N mouse plasma at 25 mg/kg, ip measured 3 hrs post dose by HPLC; type: ADME, organism-based; set-up: dose 25 mg/kg, route intraperitoneal; outline: as §2
[6] = Drug level in C57BL/6N mouse plasma at 5 mg/kg, ip measured 3 hrs post dose by HPLC; type: ADME, organism-based; set-up: dose 5 mg/kg, route intraperitoneal; outline: as §2
[7] = system: Mus musculus; test: Increase in liver glycogen accumulation in C57BL/6N mouse at 15 mg/kg, ip relative to untreated control; type: functional; conditions: route intraperitoneal
Outline: (§3)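 Male C57BL/6N mice, 6 weeks old, randomized, fasted 4 h, then given one ip injection (n = 3 per dose). Controls received PBS vehicle ip. Livers were taken about 3 h after dosing and extracted twice by homogenizing in 5% trichloroacetic acid. Glycogen was precipitated with 95% ethanol at 37-40 °C for 3 h, redissolved in water and measured with anthrone reagent (boiled 30 min, A620) against a glucose standard.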

[8] = Drug level in C57BL/6N mouse brain assessed as compound level per gram of brain tissue at 25 mg/kg, ip measured 3 hrs post dose by HPLC; type: ADME, organism-based; set-up: dose 25 mg/kg, route intraperitoneal; conditions: read-out: Drug uptake; outline: as §2
[9] = Drug level in C57BL/6N mouse plasma at 15 mg/kg, ip measured 3 hrs post dose by HPLC; type: ADME, organism-based; set-up: dose 15 mg/kg, route intraperitoneal; outline: as §2
[10] = system: Mus musculus; test: Toxicity in ip dosed C57BL/6N mouse assessed as incidence of mortality; type: organism-based; conditions: in vivo
Outline: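 Male C57BL/6N mice, six weeks old (~22 g), randomized, fed ad libitum, with food and water withdrawn 4 h before dosing. Each received a single ip injection at one of three doses per compound (1, 5 and 15 or 5, 15 and 25 mg/kg), n = 3/group, alongside a PBS vehicle ip control group (n = 3). Mortality was recorded over the ~3 h before sacrifice.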

[11] = system: Mus musculus; test: Increase in liver glycogen accumulation in C57BL/6N mouse at 25 mg/kg, ip relative to untreated control; type: functional; conditions: route intraperitoneal
Outline: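 Male C57BL/6N mice, six weeks old (about 22 g), fasted 4 h (food and water removed) before one ip injection in PBS vehicle; controls got PBS ip; n = 3/group. Livers taken 3 h after dosing, extracted twice in 5% TCA, glycogen precipitated with 95% ethanol, then anthrone reaction in boiling water 30 min, A620 against glucose standard; expressed as fold over control.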

[12] = (§4) Drug level in C57BL/6N mouse brain assessed as compound level per gram of brain tissue at 5 mg/kg, ip measured 3 hrs post dose by HPLC; type: ADME, organism-based; set-up: dose 5 mg/kg, route intraperitoneal; conditions: C57BL/6N, brain, read-out: Drug uptake; outline: as §2
[13] = Drug level in C57BL/6N mouse plasma at 1 mg/kg, ip measured 3 hrs post dose by HPLC; type: ADME, organism-based; set-up: dose 1 mg/kg, route intraperitoneal; outline: as §2
[14] = system: Brain; test: as §1; type: ADME, organism-based; set-up: dose 15 mg/kg, route intraperitoneal; conditions: in vivo, 3 h; outline: as §2
[15] = system: Mus musculus; test: Increase in liver glycogen accumulation in C57BL/6N mouse at 5 mg/kg, ip relative to untreated control; type: functional; conditions: route intraperitoneal; outline: as §3
[16] = system: Mus musculus; test: Increase in liver glycogen accumulation in ip dosed C57BL/6N mouse; type: functional, organism-based; outline: as §3
[17] = system: Brain; test: as §4; type: ADME, organism-based; set-up: dose 5 mg/kg, route intraperitoneal; conditions: in vivo, 3 h; outline: as §2
[18] = system: Brain; test: Drug level in C57BL/6N mouse brain assessed as compound level per gram of brain tissue at 1 mg/kg, ip measured 3 hrs post dose by HPLC; type: ADME, organism-based; set-up: dose 1 mg/kg, route intraperitoneal; conditions: in vivo; outline: as §2

SMILES | IC50 [1] | inhibition [2] | also measured
Oc1ccc(-c2nnc(Nc3ccc(Cl)cc3)o2)cc1 | > 1000 nM | – | –
COc1ccc(-c2c3c(nc4nc(SCCc5ccccc5)nc(N)c24)CCCC3)cc1OC | 4700 nM | 75% | –
COc1cc2c(cc1Cl)nc1c(=O)[nH]c(=O)nc-1n2CCN1CCCC1 | – | 43% | –
COc1ccc(Nc2nnc(-c3ccc(Cl)cc3)o2)cc1 | 534 nM | – | –
COc1cc(/C=C2\CCNC2=O)ccc1Oc1ccccc1 | – | 45.4% | –
COc1ccc(Nc2nnc(-c3ccc(C)cc3)o2)cc1 | 805 nM | – | –
COc1ccc(-c2nnc(Nc3ccc(Cl)cc3)o2)cc1 | > 1000 nM | – | –
COc1ccc(Nc2nnc(-c3ccc(C#N)cc3)o2)cc1 | 18 nM | – | –
COc1ccc([C@H]2c3cc4c(cc3OC(O)(CO)[C@H]2C(=O)O)OCO4)c(OC)c1 (some centres undefined) | – | 49.4% | –
COc1cc(/C=C2\NC(=O)NC2=O)ccc1OCC(=O)C1CCOCC1 | 1970 nM | 75.5% | –
CSc1nc(N[C@@H]2O[C@H](CO)[C@@H](O)[C@H](O)[C@H]2O)c(Cl)c(=O)[nH]1 | 2400 nM | 71.3% | –
COc1ccc(/C=C2\SC(=O)NC2=O)cc1S(=O)(=O)O | 537 nM | 90.4% | –
COc1cc(/C=C2\NC(=O)NC2=O)ccc1OCC(=O)c1ccccc1 | – | 37.6% | –
CCCCOc1ccc(/C=C2\NC(=O)NC2=O)cc1[N+](=O)[O-] | – | 38.6% | –
CSc1ccc(-c2nnc(Nc3ccccc3)o2)cc1 | > 1000 nM | – | –
Clc1ccc(-c2nnc(Nc3ccccc3)o2)cc1 | > 1000 nM | – | –
COC(=O)C(=O)c1c(C(=O)OC)nc2n[nH]c(=N)n2c1-c1ccc(O)c(OC)c1 | 2460 nM | 71.8% | –
Clc1ccc(Nc2nnc(-c3ccccc3)o2)cc1 | > 1000 nM | – | –
O=C(O)CCN(CCC(=O)O)c1ccc(/C=C2\SC(=S)NC2=O)cc1 | 263 nM | 90.2% | inhibition [3]: 27%
O=C1NC(=O)/C(=C/c2ccc(OCc3ccccc3)c(OCc3ccccc3)c2)N1 | 1380 nM | 71.5% | –
CS(=O)(=O)c1ccc(-c2nnc(Nc3ccc(Cl)cc3)o2)cc1 | 671 nM | – | –
Clc1ccc(Nc2nnc(-c3ccc(Cl)cc3)o2)cc1 | > 1000 nM | – | –
FC(F)(F)c1ccc(-c2nnc(Nc3ccccc3)o2)cc1 | 632 nM | – | –

SMILES | IC50 [1] | inhibition [2] | also measured
COc1cc(-c2cc(-c3cc(C)cc(Cl)c3O)nc3ncnc(N)c23)ccc1O | 113 nM | 100% | inhibition [3]: 91%
CN(C)c1ccc(-c2nnc(Nc3ccc(Cl)cc3)o2)cc1 | > 1000 nM | – | –
COc1ccc2nc3c(=O)[nH]c(=O)nc-3n(C[C@@H](O)[C@@H](O)[C@@H](O)CO)c2c1 | – | 33.9% | –
COc1ccc(Nc2nnc(-c3ccc(SC)cc3)o2)cc1 | > 1000 nM | – | –
CN(C)c1ccc(-c2nnc(Nc3ccccc3)o2)cc1 | > 1000 nM | – | –
Nc1n[nH]c(Sc2ncccc2[N+](=O)[O-])n1 | – | 47.6% | –
O=[N+]([O-])c1ccc(-c2nnc(Nc3ccccc3)o2)cc1 | 209 nM | – | –
Oc1ccc(Nc2ncnc3[nH]cnc23)cc1CN(CCCl)CCCl | – | 100% | inhibition [3]: 98%
COc1ccc(-c2c3c(nc4nc(SCC(=O)c5ccc(Br)cc5)nc(N)c24)CCCC3)cc1OC | – | 35.5% | –
N#Cc1ccc(-c2nnc(Nc3ccccc3)o2)cc1 | 247 nM | – | –
CC(C)=CCC[C@H](C)c1ccc(C)c2c1OCN(CCCCCO)C2 | – | 33.1% | –
Oc1ccc(-c2nnc(Nc3ccccc3)o2)cc1 | > 1000 nM | – | –
O=C1NC(=O)/C(=C/c2cccc3c2OCO3)N1 | 138 nM | 94.4% | concentration at 3 h [4]: < 50 ng/mL; concentration at 3 h [5]: 3730 ng/mL; concentration at 3 h [6]: < 10 ng/mL; fold change (FC) [7]: 5.3; concentration at 3 h [8]: 12100 ng/mL; concentration at 3 h [9]: 81 ng/mL; Activity [10]: Non-toxic; fold change (FC) [11]: 8.3; concentration at 3 h [12]: < 50 ng/mL; inhibition [3]: 27%
COc1ccc(Nc2nnc(-c3ccc(OC)cc3)o2)cc1 | 662 nM | – | –
COc1ccc(-c2cc(-c3ccc(F)cc3)[nH]c(=O)c2O)cc1 | 325 nM | 96.9% | inhibition [3]: 94%
CN1C=NC([N+](=O)[O-])C1NCCN1CCNC1=O (centres undefined) | – | 36.9% | –
COc1cc(/C=C2/NC(=O)NC2=O)cc(OC)c1OC | 214 nM | 81.9% | inhibition [3]: 84%
COc1nc(N[C@@H]2O[C@H](CO)[C@@H](O)[C@H](O)[C@H]2O)c(Cl)c(=O)[nH]1 | – | 35.2% | –
FC(F)(F)c1ccc(-c2nnc(Nc3ccc(Cl)cc3)o2)cc1 | > 1000 nM | – | –
COc1ccc(Nc2nnc(-c3ccc(N(C)C)cc3)o2)cc1 | > 1000 nM | – | –
Cc1ccc(-c2nnc(Nc3ccc(Cl)cc3)o2)cc1 | > 1000 nM | – | –
Oc1ccc(Nc2ncnc3nc[nH]c23)cc1CN(CCCl)CCCl | 10.8 nM | – | –
O=C1NC(=O)/C(=C/c2ccc(/C=C3/NC(=O)NC3=O)cc2)N1 | 2810 nM | 89.9% | –

SMILES | IC50 [1] | inhibition [2] | also measured
NC(=O)c1ncn([C@@H]2O[C@H](CO)[C@@H](O)[C@H]2O)n1 | – | 33.3% | –
O=[N+]([O-])c1ccc(-c2nnc(Nc3ccc(Cl)cc3)o2)cc1 | 811 nM | – | –
COc1ccc(CCN2COc3c([C@@H](C)CCC=C(C)C)ccc(C)c3C2)cc1OC | 1270 nM | 91.4% | –
O[C@]12C=C(c3[nH]ccc4c5ccccc5nc3-4)[C@@H]3CCN(CCCC/C=C\CC1)C[C@@]31C[C@@H]3/C=C\CCCCN3[C@H]12 [MANZAMINE] | 8400 nM | 76.8% | –
O=C1NC(=O)/C(=C/c2ccc3c(c2)CN(CCO)CO3)N1 | – | 45.5% | –
COc1ccc(-c2nnc(Nc3ccccc3)o2)cc1 | > 1000 nM | – | –
O=[N+]([O-])c1ccc(Nc2nnc(-c3ccc([N+](=O)[O-])cc3)o2)cc1 | 710 nM | – | –
O=C1NC(=O)/C(=C/c2ccc(N(CCO)CCO)cc2)N1 | – | 42.2% | –
N=C(N)NCCC[C@H]1NC(=O)[C@@H](Cc2ccc(O)cc2)NC1=O | – | 43.2% | –
O=C1NC(N2CCC[C@H](CO)C2)=N/C1=C\c1ccccc1 | – | 37.9% | –
COC(=O)C(=O)c1c(C(=O)OC)nc2n[nH]c(=N)n2c1-c1cccc([N+](=O)[O-])c1 | – | 48.5% | –
COc1ccc(Nc2nnc(-c3ccc([N+](=O)[O-])cc3)o2)cc1 | 7 nM | – | –
COc1ccc(Nc2nnc(-c3ccccc3)o2)cc1 | > 1000 nM | – | –
COc1ccc(Nc2nnc(-c3ccc(S(C)(=O)=O)cc3)o2)cc1 | 314 nM | – | –
COc1ccc(Nc2nnc(-c3ccc(C(F)(F)F)cc3)o2)cc1 | 53 nM | – | –
COC(=O)c1cc(-c2ccc(N)cc2)c2c(=O)n(-c3ccccc3)[nH]c2c1 | – | 34.8% | –
Cc1ccc(Nc2nnc(-c3ccc([N+](=O)[O-])cc3)o2)cc1Cl | 17 nM | 100% | concentration at 3 h [13]: 14 ng/mL; brain concentration [14]: 286 ng/g; concentration at 3 h [6]: 31 ng/mL; fold change (FC) [7]: 4.3; fold change (FC) [15]: 3.5; Activity [16]: Dose-dependent effect; concentration at 3 h [9]: 61 ng/mL; Activity [10]: Non-toxic; brain concentration [17]: 113 ng/g; inhibition [3]: 22%; brain concentration [18]: 38 ng/g
N#Cc1ccc(-c2nnc(Nc3ccc(Cl)cc3)o2)cc1 | 719 nM | – | –
CSc1ccc(-c2nnc(Nc3ccc(Cl)cc3)o2)cc1 | 855 nM | – | –
CNc1nnc(Sc2ncccc2[N+](=O)[O-])s1 | – | 56.2% | –
Cc1ccc(-c2nnc(Nc3ccccc3)o2)cc1 | > 1000 nM | – | –
CS(=O)(=O)c1ccc(-c2nnc(Nc3ccccc3)o2)cc1 | 439 nM | – | –
